Data as given in publication PMC6500440 (International Journal of Nanomedicine, 2019).
Where two headings read alike, the source gives them in different places. Blank lines part the entries; values can stand above or below the molecule they belong to.

What was measured:
[1] = Lipid solubilization assay; type: physicochemical; settings: 5.0 mg/mL LUVs in 10 mM sodium phosphate buffer pH 7.4, before addition of 22A peptide
Outline: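 Phospholipid (POPC or egg sphingomyelin) chloroform stock was dried under nitrogen and hydrated in 10 mM sodium phosphate, pH 7.4. It then went through 5–7 freeze-thaw cycles and was extruded 10 times through 100 nm membranes, at 25°C for POPC and 45°C for eSM. The 5.0 mg/mL LUV suspension was read for turbidity as UV absorbance at 600 nm on a microplate spectrophotometer.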

[2] = cited from earlier work
[3] = Dynamic light scattering particle size; type: physicochemical
Outline: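 LUVs (POPC or egg sphingomyelin) were made by drying the chloroform stock under nitrogen, hydrating in 10 mM sodium phosphate pH 7.4, doing 5–7 freeze-thaw cycles, and extruding 10× through 100 nm membranes (25°C POPC, 45°C eSM). For sHDL, 5.0 mg/mL lipid and peptide solutions were mixed 1:1 wt/wt (~3.75:1 molar). Samples were diluted to 1.0 mg/mL peptide, and intensity- and volume-weighted distributions were read at 25°C.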

[4] = Gel permeation chromatography; type: physicochemical
Outline: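 Test peptide alone in buffer, no phospholipid, at 1, 5 and 10 mg/mL; one condition also incubated at 50°C. Analysed by size-exclusion GPC on a TSK G3000SWx column (7.8 mm×30 cm), eluted with PBS at 1.0 mL/min at ambient temperature, UV detection at 220 nm. Molecular weight was assigned from retention time.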

[5] = target: the molecule itself; assay: SEC + other: dynamic light scattering
[6] = as restated in Results, no reference given
[7] = lipid LUV + 22A 1:1 wt/wt incubated 24 hr at 25°C
[8] = 22A 1 mg/mL in buffer without phospholipid, after incubation at 50°C
[9] = 22A in buffer without phospholipid, before dissociation

- UV 600 nm absorbance (turbidity) of LUV solution [1]: 0.26
- LUV diameter ([3]; extruded LUVs, 5.0 mg/mL solutions, before addition of 22A peptide): 120 nm
- DLS volume (distribution, %): LUV [3, 7]: 0.1%
- DLS volume (distribution, %): sHDL [3, 7]: 99.9%
- DLS intensity (size, nm): LUV ([3]; lipid LUV + 22A 1:1 wt/wt incubated 24 hr at 25°C, remaining liposomes): 137.3 nm
- DLS volume (distribution, %): sHDL ([3]; lipid LUV + 22A 1:1 wt/wt incubated 24 hr at 37°C): 100%
- DLS volume (distribution, %): sHDL ([3]; lipid LUV + 22A 1:1 wt/wt incubated 24 hr at 50°C): 100%
Molecule: CCCCCCCC/C=C\CCCCCCCC(=O)O[C@H](COC(=O)CCCCCCCCCCCCCCC)COP(=O)([O-])OCC[N+](C)(C)C [POPC, 1-palmitoyl-2-oleoyl-sn-glycero-3-phosphocholine]
- transition temperature (Tm) [2, 6]: −2 °C
- transition temperature (Tm) [2]: −2 °C

- GPC retention time of monomeric peptide [4, 8]: 14.9 min
- molecular weight corresponding to GPC retention time, monomeric peptide [4, 8]: ~ 2500 Da
- association state of peptide without lipid ([4]; 22A in buffer without phospholipid, 1, 5 and 10 mg/mL, initial, GPC and DLS): self-associated
- GPC retention time of self-associated peptide [4, 9]: 9.6 min
- molecular weight corresponding to GPC retention time, self-associated peptide [4, 9]: ~ 145,000 Da
Molecule: PVLDLFRELLNELLEALKQKLK [22A]

Molecule: synthetic sphingomyelin [sSM]
- transition temperature (Tm) [2, 6]: approximately 40 °C

Molecule: PVLDLFRELLNELLEALKQKLK [ESP-24218 peptide (22A), ApoA-I-mimetic peptide]
- binding result [5]: binds
